Data taken from ChEMBL document CHEMBL1122008, “Lipophilic 5'-(alkyl phosphate) esters of 1-beta-D-arabinofuranosylcytosine and its N4-acyl and 2,2'-anhydro-3'-O-acyl derivatives as potential prodrugs” (1982).

Tests used:
Format in all cases: functional
L1210 = assay: Growth inhibition of cultured L1210 mouse leukemia cells was determined; details: read-out: ID50 (the source's name)
Method in brief: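 L1210 mouse leukemia cells in suspension in Eagle's MEM with 15% whole (non-dialyzed, non-heat-inactivated) fetal calf serum, antibiotics and 0.05 mM 2-mercaptoethanol, 37 °C, 5% CO2. Drugs in pH 7.4 phosphate buffer or Me2SO, generally 10^-7 to 10^-3 M. Coulter cell counts at 48 h; ID50 relative to untreated controls from dose–response curves, triplicate.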

B16 = assay: Growth inhibition of B16 mouse melanoma cells in culture was determined; details: read-out: ID50 (the source's name)
Method in brief: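 B16 mouse melanoma monolayers in McCoy's 5A with 10% whole fetal calf serum, streptomycin and penicillin, 37 °C, 5% CO2. Drugs were dissolved in 0.05 M pH 7.4 potassium phosphate buffer or Me2SO and dosed at regularly spaced concentrations, generally 10^-7 to 10^-3 M. Cells were counted after 48 h; ID50 versus untreated controls was read from dose–response curves, triplicate.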

Mus musculus [1] = assay: Antitumor activity against L1210 leukemia in mice (Percent increase in life span.) at the dose of 230 mg/kg
Method in brief: (§1)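 Male B6D2F1J mice, groups of 5–9, inoculated ip with 10^5 L1210 cells on day 0. Dosing starts day 1 on a qd×5 or q4d(2,6) schedule. Vehicles are sterile water, pH 7.4 0.05 M potassium phosphate buffer, or 0.4% Tween 80/0.5% CMC/0.9% benzyl alcohol/0.9% saline. %ILS = (T/C − 1)×100 from median survival. Weights taken days 1 and 7.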

Mus musculus [2] = assay: Antitumor activity against L1210 leukemia in mice (Average weight per mouse on day 1.) at the dose of 115 mg/kg
Method in brief: (§2)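 Male B6D2F1J mice (5–9 per group) received 10^5 L1210 cells i.p. on day 0 and drug from day 1, given qd×5 or q4d(2,6). Vehicles were sterile water, 0.05 M potassium phosphate pH 7.4, or 0.4% Tween 80/0.5% CMC/0.9% benzyl alcohol/0.9% saline. Read-out is average body weight per mouse (g) on day 1.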

Mus musculus [3] = assay: Antitumor activity against L1210 leukemia in mice (Average weight per mouse on day 1.) at the dose of 230 mg/kg; method in brief: as §2
Mus musculus [4] = assay: Antitumor activity against L1210 leukemia in mice (Average weight per mouse on day 1.) at the dose of 460 mg/kg; method in brief: as §2
Mus musculus [5] = assay: Antitumor activity against L1210 leukemia in mice (Percent increase in life span.) at the dose of 115 mg/kg; method in brief: as §1
Mus musculus [6] = assay: Antitumor activity against L1210 leukemia in mice (Percent increase in life span.) at the dose of 460 mg/kg (mice surviving 20 or more days); method in brief: as §1
Mus musculus [7] = assay: Antitumor activity against L1210 leukemia in mice (Average 7-day weight change (%)) at the dose of 230 mg/kg
Method in brief: (§3)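 Male B6D2F1J mice, groups of five to nine, inoculated ip with 10^5 L1210 cells on day 0. Drug treatment started day 1 on qd×5 or q4d(2,6) schedule. Vehicles: ara-C in sterile water; the n-butyl phosphate ester in 0.05 M pH 7.4 potassium phosphate buffer; others as suspensions in 0.4% Tween 80/0.5% low-density CMC/0.9% benzyl alcohol/0.9% saline. Mice weighed days 1 and 7; 7-day weight change given as g/mouse and %.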

Mus musculus [8] = assay: Antitumor activity against L1210 leukemia in mice (Average 7-day weight change (%)) at the dose of 460 mg/kg; method in brief: as §3
Mus musculus [9] = assay: Antitumor activity against L1210 leukemia in mice (Average 7-day weight change) at the dose of 115 mg/kg; method in brief: as §3
Mus musculus [10] = assay: Antitumor activity against L1210 leukemia in mice (Average 7-day weight change) at the dose of 460 mg/kg; method in brief: as §3
Mus musculus [11] = assay: Antitumor activity against L1210 leukemia in mice (Average 7-day weight change (%)) at the dose of 115 mg/kg; method in brief: as §3
Mus musculus [12] = assay: Antitumor activity against L1210 leukemia in mice (Average 7-day weight change) at the dose of 230 mg/kg; method in brief: as §3
Mus musculus [13] = assay: Antitumor activity against L1210 leukemia in mice (Percent increase in life span.) at the dose of 260 mg/kg; method in brief: as §1
Mus musculus [14] = assay: Antitumor activity against L1210 leukemia in mice (Average weight per mouse on day 1.) at the dose of 130 mg/kg; method in brief: as §2
Mus musculus [15] = assay: Antitumor activity against L1210 leukemia in mice (Average weight per mouse on day 1.) at the dose of 260 mg/kg; method in brief: as §2
Mus musculus [16] = assay: Antitumor activity against L1210 leukemia in mice (Average weight per mouse on day 1.) at the dose of 390 mg/kg; method in brief: as §2
Mus musculus [17] = assay: Antitumor activity against L1210 leukemia in mice (Percent increase in life span.) at the dose of 130 mg/kg; method in brief: as §1
Mus musculus [18] = assay: Antitumor activity against L1210 leukemia in mice (Percent increase in life span.) at the dose of 390 mg/kg; method in brief: as §1
Mus musculus [19] = assay: Antitumor activity against L1210 leukemia in mice (Average 7-day weight change (%)) at the dose of 130 mg/kg; method in brief: as §3
Mus musculus [20] = assay: Antitumor activity against L1210 leukemia in mice (Average 7-day weight change (%)) at the dose of 260 mg/kg; method in brief: as §3
Mus musculus [21] = assay: Antitumor activity against L1210 leukemia in mice (Average 7-day weight change (%)) at the dose of 390 mg/kg; method in brief: as §3
Mus musculus [22] = assay: Antitumor activity against L1210 leukemia in mice (Average 7-day weight change) at the dose of 260 mg/kg; method in brief: as §3
Mus musculus [23] = assay: Antitumor activity against L1210 leukemia in mice (Average 7-day weight change) at the dose of 130 mg/kg; method in brief: as §3
Mus musculus [24] = assay: Antitumor activity against L1210 leukemia in mice (Average 7-day weight change) at the dose of 390 mg/kg; method in brief: as §3
Mus musculus [25] = assay: Antitumor activity against L1210 leukemia in mice (Percent increase in life span.) at the dose of 267 mg/kg (mice surviving 20 or more days); method in brief: as §1
Mus musculus [26] = assay: Antitumor activity against L1210 leukemia in mice (Average weight per mouse on day 1.) at the dose of 113 mg/kg; method in brief: as §2
Mus musculus [27] = assay: Antitumor activity against L1210 leukemia in mice (Average weight per mouse on day 1.) at the dose of 200 mg/kg; method in brief: as §2
Mus musculus [28] = assay: Antitumor activity against L1210 leukemia in mice (Average weight per mouse on day 1.) at the dose of 267 mg/kg; method in brief: as §2
Mus musculus [29] = assay: Antitumor activity against L1210 leukemia in mice (Percent increase in life span.) at the dose of 113 mg/kg; method in brief: as §1
Mus musculus [30] = assay: Antitumor activity against L1210 leukemia in mice (Average 7-day weight change (%)) at the dose of 200 mg/kg; method in brief: as §3
Mus musculus [31] = assay: Antitumor activity against L1210 leukemia in mice (Average 7-day weight change (%)) at the dose of 267 mg/kg; method in brief: as §3
Mus musculus [32] = assay: Antitumor activity against L1210 leukemia in mice (Average 7-day weight change) at the dose of 200 mg/kg; method in brief: as §3
Mus musculus [33] = assay: Antitumor activity against L1210 leukemia in mice (Average 7-day weight change) at the dose of 267 mg/kg; method in brief: as §3
Mus musculus [34] = assay: Antitumor activity against L1210 leukemia in mice (Average 7-day weight change) at the dose of 113 mg/kg; method in brief: as §3
Mus musculus [35] = assay: Antitumor activity against L1210 leukemia in mice (Average 7-day weight change (%)) at the dose of 113 mg/kg; details: dose 133 mg/kg; in the assay text read “133 mg/kg” for “113 mg/kg”; method in brief: as §3
Mus musculus [36] = assay: Antitumor activity against L1210 leukemia in mice (Percent increase in life span.) at the dose of 200 mg/kg (mice surviving 20 or more days); method in brief: as §1

Question: Which results are given for `Nc1ccn([C@@H]2O[C@H](COP(=O)(O)OCC(O)COCc3ccccc3)[C@@H](O)[C@@H]2O)c(=O)n1` (stereo partly drawn)?
Answer: IC50 (L1210): 1 µM; IC50 (B16): 25 µM

Question: With `CCCCCCCCCCCCCCCCOP(=O)(O)OC[C@H]1O[C@@H](n2ccc(N)nc2=O)[C@@H](O)[C@@H]1O` as the compound, how does the IC50 (L1210) read?
Answer: 11 µM

Question: With `Nc1ccn([C@@H]2O[C@H](COP(=O)(O)OCC(O)CO)[C@@H](O)[C@@H]2O)c(=O)n1` (stereo partly drawn) as the compound, how does the IC50 (L1210) read?
Answer: 0.65 µM

Question: And the IC50 (B16)?
Answer: 26 µM

Question: Which IC50 (L1210) does the source give for `CCCCCCOP(=O)(O)OC[C@H]1O[C@@H](n2ccc(N)nc2=O)[C@@H](O)[C@@H]1O` here?
Answer: 7.8 µM

Question: With `Nc1ccn([C@@H]2O[C@H](COP(=O)(O)O)[C@@H](O)[C@H]2O)c(=O)n1` as the compound, how does the IC50 (L1210) read?
Answer: 0.35 µM

Question: What about the IC50 (B16) of the same compound?
Answer: 1.5 µM

Question: Which results are given for `CCCCCCCCCCCCCCCC(=O)O[C@H]1[C@@H]2Oc3nc(=N)ccn3[C@@H]2O[C@@H]1COP(=O)(O)OCCCCCC`?
Answer: ILS at 230 mg/kg (Mus musculus [1]): 37%; Average weight (Mus musculus [2]): 20.6 g mouse-1; Average weight (Mus musculus [3]): 22.2 g mouse-1; Average weight (Mus musculus [4]): 19.8 g mouse-1; ILS at 115 mg/kg (Mus musculus [5]): 25%; ILS at 460 mg/kg (Mus musculus [6]): 75%; Weight change (Mus musculus [7]): 8%; Weight change (Mus musculus [8]): 14%; Weight change (Mus musculus [9]): 2 g mouse-1; Weight change (Mus musculus [10]): 2.8 g mouse-1; Weight change (Mus musculus [11]): 10%; Weight change (Mus musculus [12]): 1.8 g mouse-1

Question: `CCOP(=O)(O)OC[C@H]1O[C@@H](n2ccc(N)nc2=O)[C@@H](O)[C@@H]1O` was tested. Which IC50 (L1210) did it give?
Answer: 4 µM

Question: What about the IC50 (B16) of the same compound?
Answer: 70 µM

Question: With `CCCCCCCCOP(=O)(O)OC[C@H]1O[C@@H](n2ccc(N)nc2=O)[C@@H](O)[C@@H]1O` as the compound, how does the IC50 (L1210) read?
Answer: 11 µM

Question: And the IC50 (B16)?
Answer: 360 µM

Question: With `CCCCCCCCCCCCCCCC(=O)O[C@H]1[C@@H]2Oc3nc(=N)ccn3[C@@H]2O[C@@H]1COP(=O)(O)OCCCC` as the compound, how does the ILS at 260 mg/kg (Mus musculus [13]) read?
Answer: 62%

Question: And the Average weight (Mus musculus [14])?
Answer: 23 g mouse-1

Question: What about the Average weight (Mus musculus [15]) of the same compound?
Answer: 22.8 g mouse-1

Question: And the Average weight (Mus musculus [16])?
Answer: 24.5 g mouse-1

Question: And the ILS at 130 mg/kg (Mus musculus [17])?
Answer: 62%

Question: And the ILS at 390 mg/kg (Mus musculus [18])?
Answer: 74%

Question: What about the Weight change (Mus musculus [19]) of the same compound?
Answer: 4%

Question: And the Weight change (Mus musculus [20])?
Answer: 4%

Question: What about the Weight change (Mus musculus [21]) of the same compound?
Answer: -7%

Question: And the Weight change (Mus musculus [22])?
Answer: 0.9 g mouse-1

Question: What about the Weight change (Mus musculus [23]) of the same compound?
Answer: 0.9 g mouse-1

Question: And the Weight change (Mus musculus [24])?
Answer: -1.6 g mouse-1

Question: Which results are given for `CCCCCCCCCCCCCCCC(=O)O[C@H]1[C@@H]2Oc3nc(=N)ccn3[C@@H]2O[C@@H]1COP(=O)(O)OCCOCC`?
Answer: ILS at 267 mg/kg (Mus musculus [25]): 150%; Average weight (Mus musculus [26]): 24 g mouse-1; Average weight (Mus musculus [27]): 24.4 g mouse-1; Average weight (Mus musculus [28]): 24 g mouse-1; ILS at 113 mg/kg (Mus musculus [29]): 112%; Weight change (Mus musculus [30]): -16%; Weight change (Mus musculus [31]): -16%; Weight change (Mus musculus [32]): -4 g mouse-1; Weight change (Mus musculus [33]): -3.6 g mouse-1; Weight change (Mus musculus [34]): -2.6 g mouse-1; Weight change (Mus musculus [35]): -11%; ILS at 200 mg/kg (Mus musculus [36]): 137%
